Usually solubility stands for the dissolved amount per volume that the medium holds. Usually IC50 stands for the concentration that inhibits the measured activity by half. The inhibition is the change of the read-out against control, counted positive when it falls.

A short description of series [1]: Solubility in DMSO. It is filed as physicochemical.
Series [2] addresses T1, Broad substrate specificity ATP-binding cassette transporter ABCG2 (Homo sapiens, UniProt Q9UNQ0).
T1 sequence (Q9UNQ0 whole entry): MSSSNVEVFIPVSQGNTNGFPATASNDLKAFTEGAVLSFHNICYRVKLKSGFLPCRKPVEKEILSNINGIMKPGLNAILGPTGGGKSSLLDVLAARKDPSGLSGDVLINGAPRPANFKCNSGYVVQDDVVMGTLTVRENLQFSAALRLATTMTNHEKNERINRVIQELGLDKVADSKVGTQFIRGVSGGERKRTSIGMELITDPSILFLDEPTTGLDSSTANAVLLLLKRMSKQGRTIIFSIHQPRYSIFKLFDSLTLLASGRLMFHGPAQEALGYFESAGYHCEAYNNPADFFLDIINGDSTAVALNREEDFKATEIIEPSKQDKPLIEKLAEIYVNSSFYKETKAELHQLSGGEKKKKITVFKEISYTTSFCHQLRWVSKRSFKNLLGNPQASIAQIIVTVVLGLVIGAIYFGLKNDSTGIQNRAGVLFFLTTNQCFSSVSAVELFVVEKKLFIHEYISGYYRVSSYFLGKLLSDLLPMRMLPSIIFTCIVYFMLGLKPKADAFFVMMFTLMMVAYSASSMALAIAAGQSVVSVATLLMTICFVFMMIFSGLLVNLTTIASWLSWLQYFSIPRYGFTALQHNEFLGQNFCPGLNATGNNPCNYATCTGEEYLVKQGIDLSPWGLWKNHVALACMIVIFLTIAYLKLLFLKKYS
Put plainly: Inhibition of GFP-tagged human BCRP expressed in MDCK2 cells pre-incubated for 30 mins followed by Hoechst 33342 addition and further incubated for 120 mins by Hoechst 33342 accumulation assay. It is filed as cell-based, MDCK-II. In outline:
(§1)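 MDCK II cells stably carrying human BCRP cDNA C-terminally fused to GFP are washed in KHB, pH 7.4. About 30,000 cells/well are preincubated 30 min at 37 °C with compound up to 10 μM (DMSO ≤0.1%, methanol ≤5% for poorly soluble compounds). Hoechst 33342 is added from a 10 μM solution, and fluorescence (ex 355/em 460) is read every 60 s for 120 min. The steady-state mean (100–109 min) is fitted to a four-parameter logistic curve.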

The next series addresses T2, BCRP (ABCG2) (Homo sapiens, UniProt Q9UNQ0).
T2 sequence (Q9UNQ0 whole entry): T1 sequence (Q9UNQ0 whole entry)
Description: Inhibition of GFP-tagged human BCRP expressed in MDCK2 cells pre-incubated for 30 mins followed by Hoechst 33342 addition and further incubated for 120 mins by Hoechst 33342 accumulation assay relative to XR9577. Type of series: cell-based, MDCK-II. The conditions noted are these: MDCK2 cells expressing GFP-tagged human BCRP, probe Hoechst 33342, read-out: Imax.

For a further series, the target named is ABCB1 (P-gp) (Homo sapiens, UniProt P08183). Description: Inhibition of ABCB1 in human A2780adr cells at 10 uM pre-incubated for 30 mins followed by calcein AM addition and further incubated for 60 mins by calcein AM assay. It is filed as cell-based, A2780 ADR. The conditions noted are these: probe calcein AM.
Series [3] addresses Multidrug resistance-associated protein 1 (Homo sapiens, UniProt P33527). Put plainly: Inhibition of MRP1 in human H69AR cells at 10 uM pre-incubated for 30 mins followed by calcein AM addition and further incubated for 60 mins by calcein AM assay. The conditions noted are these: 1 h.
A short description of series [4]: Solubility in water. It is filed as physicochemical. The note with it: buffer.
The target of series [5] is T1, Broad substrate specificity ATP-binding cassette transporter ABCG2. Put plainly: Inhibition of GFP-tagged human BCRP expressed in MDCK2 cells up to 10 uM pre-incubated for 30 mins followed by Hoechst 33342 addition and further incubated for 120 mins by Hoechst 33342 accumulation assay. It is filed as cell-based. The conditions noted are these: mdck-ii, 2 h. In outline: as §1

Series [6] has as its target ATP-dependent translocase ABCB1 (Homo sapiens, UniProt P08183). Put plainly: Inhibition of ABCB1 in human A2780adr cells pre-incubated for 30 mins followed by calcein AM addition and further incubated for 60 mins by calcein AM assay. Type of series: cell-based, A2780 ADR.

SMILES strings stand for the structures.

ATP-dependent translocase ABCB1, sequence (P08183 whole entry): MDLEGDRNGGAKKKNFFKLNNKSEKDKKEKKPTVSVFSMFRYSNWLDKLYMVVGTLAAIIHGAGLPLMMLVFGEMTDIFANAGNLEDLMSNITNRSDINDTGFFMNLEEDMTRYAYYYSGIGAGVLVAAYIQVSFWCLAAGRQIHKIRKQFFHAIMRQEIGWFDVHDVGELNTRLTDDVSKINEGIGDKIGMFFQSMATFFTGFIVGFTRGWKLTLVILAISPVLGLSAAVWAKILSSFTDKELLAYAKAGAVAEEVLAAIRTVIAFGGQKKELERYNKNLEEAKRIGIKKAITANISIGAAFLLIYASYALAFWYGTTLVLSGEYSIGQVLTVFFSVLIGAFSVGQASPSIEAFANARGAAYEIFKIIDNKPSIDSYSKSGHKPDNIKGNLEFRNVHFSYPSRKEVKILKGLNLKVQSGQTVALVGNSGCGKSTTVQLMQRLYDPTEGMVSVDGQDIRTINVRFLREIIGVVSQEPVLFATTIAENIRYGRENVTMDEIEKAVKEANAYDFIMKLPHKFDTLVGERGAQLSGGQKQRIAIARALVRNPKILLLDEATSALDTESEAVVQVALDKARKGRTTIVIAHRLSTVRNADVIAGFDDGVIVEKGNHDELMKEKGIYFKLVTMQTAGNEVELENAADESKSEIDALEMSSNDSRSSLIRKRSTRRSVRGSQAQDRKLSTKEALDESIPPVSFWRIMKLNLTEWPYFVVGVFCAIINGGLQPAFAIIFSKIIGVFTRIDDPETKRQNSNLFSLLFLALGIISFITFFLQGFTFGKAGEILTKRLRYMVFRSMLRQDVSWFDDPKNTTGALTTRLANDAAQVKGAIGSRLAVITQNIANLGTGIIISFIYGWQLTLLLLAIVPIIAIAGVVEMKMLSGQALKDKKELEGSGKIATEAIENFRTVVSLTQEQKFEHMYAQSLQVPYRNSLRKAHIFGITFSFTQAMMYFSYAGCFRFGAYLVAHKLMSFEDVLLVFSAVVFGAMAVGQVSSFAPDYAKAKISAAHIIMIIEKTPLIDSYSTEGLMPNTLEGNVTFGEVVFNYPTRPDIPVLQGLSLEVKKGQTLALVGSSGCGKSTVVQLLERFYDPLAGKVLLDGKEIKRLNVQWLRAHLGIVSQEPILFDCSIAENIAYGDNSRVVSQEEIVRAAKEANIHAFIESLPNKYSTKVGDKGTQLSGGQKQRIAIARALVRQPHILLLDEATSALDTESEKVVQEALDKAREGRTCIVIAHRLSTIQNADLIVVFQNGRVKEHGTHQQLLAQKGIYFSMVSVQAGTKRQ
ABCB1 (P-gp), sequence (P08183 whole entry): as above
Multidrug resistance-associated protein 1, sequence (P33527 whole entry): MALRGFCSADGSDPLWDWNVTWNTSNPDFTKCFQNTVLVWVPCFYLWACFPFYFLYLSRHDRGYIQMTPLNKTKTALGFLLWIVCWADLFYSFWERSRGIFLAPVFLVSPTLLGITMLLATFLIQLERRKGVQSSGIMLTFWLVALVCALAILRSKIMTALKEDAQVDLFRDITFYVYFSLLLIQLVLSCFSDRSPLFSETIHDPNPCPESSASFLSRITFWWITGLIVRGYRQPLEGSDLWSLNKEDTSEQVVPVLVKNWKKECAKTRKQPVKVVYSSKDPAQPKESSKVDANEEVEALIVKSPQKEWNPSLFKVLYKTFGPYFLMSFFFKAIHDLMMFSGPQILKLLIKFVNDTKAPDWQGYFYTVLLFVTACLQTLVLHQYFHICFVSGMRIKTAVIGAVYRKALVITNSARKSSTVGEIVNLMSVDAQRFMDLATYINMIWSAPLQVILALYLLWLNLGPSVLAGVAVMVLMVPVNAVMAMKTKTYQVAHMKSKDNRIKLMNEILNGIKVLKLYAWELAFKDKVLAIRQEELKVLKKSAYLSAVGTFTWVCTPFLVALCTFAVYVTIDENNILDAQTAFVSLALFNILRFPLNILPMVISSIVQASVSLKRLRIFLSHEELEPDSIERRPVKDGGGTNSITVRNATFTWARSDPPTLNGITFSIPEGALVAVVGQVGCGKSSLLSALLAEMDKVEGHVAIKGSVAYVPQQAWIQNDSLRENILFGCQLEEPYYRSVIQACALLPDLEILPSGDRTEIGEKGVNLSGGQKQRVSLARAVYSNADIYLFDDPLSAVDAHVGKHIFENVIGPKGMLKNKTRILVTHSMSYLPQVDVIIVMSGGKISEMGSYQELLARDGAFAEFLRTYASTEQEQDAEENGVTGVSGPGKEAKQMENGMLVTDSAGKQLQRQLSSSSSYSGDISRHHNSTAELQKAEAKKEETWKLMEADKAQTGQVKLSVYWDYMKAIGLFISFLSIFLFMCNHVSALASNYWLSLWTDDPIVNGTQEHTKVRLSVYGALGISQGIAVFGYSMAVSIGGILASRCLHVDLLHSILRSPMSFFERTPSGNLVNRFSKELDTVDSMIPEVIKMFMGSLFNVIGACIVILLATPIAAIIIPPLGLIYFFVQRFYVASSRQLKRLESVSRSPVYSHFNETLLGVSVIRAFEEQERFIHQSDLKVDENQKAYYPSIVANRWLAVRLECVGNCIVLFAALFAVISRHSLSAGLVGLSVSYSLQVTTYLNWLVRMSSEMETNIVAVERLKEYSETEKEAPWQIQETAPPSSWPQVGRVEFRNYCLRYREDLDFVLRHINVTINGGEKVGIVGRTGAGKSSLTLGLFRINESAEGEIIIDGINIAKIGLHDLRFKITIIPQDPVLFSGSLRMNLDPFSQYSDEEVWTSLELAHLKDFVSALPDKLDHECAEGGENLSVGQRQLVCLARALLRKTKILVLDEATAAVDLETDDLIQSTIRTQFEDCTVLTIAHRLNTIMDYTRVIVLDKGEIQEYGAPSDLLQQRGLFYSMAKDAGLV

As for `CCCc1ccc(-n2nnc(-c3ccccc3NC(=O)c3ccc([N+](=O)[O-])cc3)n2)cc1`, the solubility in series [1] is greater than 10 mM; in series [4] it was “Insoluble”. This molecule gave an IC50 in series [2] of 184 nM. For the same molecule, the Emax at 2 h at BCRP (ABCG2) came out at 63%. Besides, at ABCB1 (P-gp), the inhibition at 1 h, 10 µM was less than 25%. In series [3], the “inhibition (INH)” value is given as “Not Active”.

Take `O=C(Nc1ccccc1-c1nnn(-c2ccc(C(F)(F)F)cc2)n1)c1ccc([N+](=O)[O-])cc1`: the “inhibition (INH)” value in series [5] and in series [3] was “Not Active” each time. In addition, the solubility is greater than 10 mM in series [1] and “Insoluble” in series [4]. Further, the inhibition at 1 h, 10 µM on ABCB1 (P-gp) was less than 25%.

Take `Cc1ccc(-n2nnc(-c3ccccc3NC(=O)c3ccc([N+](=O)[O-])cc3)n2)cc1`: the values for the solubility in series [1] and in series [4] were greater than 10 mM and “Insoluble”, respectively. Moreover, the IC50 in series [2] came to 100 nM. Besides, on BCRP (ABCG2), the Emax at 2 h amounted to 71%. The inhibition at 1 h, 10 µM on ABCB1 (P-gp) is less than 25%. Moreover, in series [3], the “inhibition (INH)” value is recorded as “Not Active”.

`CCOc1ccc(-n2nnc(-c3ccccc3NC(=O)c3ccc([N+](=O)[O-])cc3)n2)cc1`: the “inhibition (INH)” value in series [5] and in series [3] was “Not Active” throughout. The solubility is greater than 10 mM in series [1] and “Insoluble” in series [4]. At ABCB1 (P-gp), the inhibition at 1 h, 10 µM was less than 25%.

Turning to `COc1ccccc1-n1nnc(-c2ccccc2NC(=O)c2ccc([N+](=O)[O-])cc2)n1`, the solubility was greater than 10 mM in series [1] and “Insoluble” in series [4]. In series [2], this molecule showed a concentration for half-maximal inhibition (IC50) of 261 nM. For the same molecule, on BCRP (ABCG2), the Emax at 2 h was 102%. Further, the inhibition at 1 h, 10 µM on ABCB1 (P-gp) is less than 25%. In addition, the “inhibition (INH)” value in series [3] was “Not Active”.

Regarding `COc1cccc(-n2nnc(-c3ccccc3NC(=O)c3ccc([N+](=O)[O-])cc3)n2)c1`, the solubility was greater than 10 mM in series [1] and “Insoluble” in series [4]. This molecule also displayed an IC50 in series [2] of 78.9 nM. On BCRP (ABCG2), the Emax at 2 h was 58%. Also, on ABCB1 (P-gp), the inhibition at 1 h, 10 µM was less than 25%. Also, in series [3], the “inhibition (INH)” value is listed as “Not Active”.

As to `COc1ccc(-n2nnc(-c3ccccc3NC(=O)c3ccc([N+](=O)[O-])cc3)n2)cc1`, the solubility in series [1] was greater than 10 mM; in series [4], “Insoluble”. The same molecule displayed an IC50 in series [2] of 118 nM. In addition, the Emax at 2 h at BCRP (ABCG2) turned out to be 61%. For the same molecule, the inhibition at 1 h, 10 µM at ABCB1 (P-gp) is less than 25%. Besides, the “inhibition (INH)” value in series [3] is reported as “Not Active”.

As for `CCCc1ccc(-n2nnc(-c3ccccc3NC(=O)c3ccc(C(F)(F)F)cc3)n2)cc1`, the “inhibition (INH)” value in series [5] and in series [3] was “Not Active” each time. For the same molecule, the values for the solubility in series [1] and in series [4] were greater than 10 mM and “Insoluble”, respectively. On ABCB1 (P-gp), the inhibition at 1 h, 10 µM was less than 25%.

In the case of `O=C(Nc1ccccc1-c1nnn(-c2ccc(C(F)(F)F)cc2)n1)c1ccc(C(F)(F)F)cc1`, the “inhibition (INH)” value in series [5] and in series [3] was “Not Active” in each case. Further, the solubility in series [1] is greater than 10 mM; in series [4], “Insoluble”. Also, the inhibition at 1 h, 10 µM on ABCB1 (P-gp) was less than 25%.

For the molecule `Cc1ccc(-n2nnc(-c3ccccc3NC(=O)c3ccc(C(F)(F)F)cc3)n2)cc1`, the solubility in series [1] is greater than 10 mM; in series [4], “Insoluble”. In series [2], this molecule gave an IC50 of 137 nM. On BCRP (ABCG2), the Emax at 2 h was determined as 65%. The inhibition at 1 h, 10 µM on ABCB1 (P-gp) is less than 25%. The “inhibition (INH)” value in series [3] was “Not Active”.

Regarding `CCOc1ccc(-n2nnc(-c3ccccc3NC(=O)c3ccc(C(F)(F)F)cc3)n2)cc1`, the “inhibition (INH)” value in series [5] and in series [3] was “Not Active” throughout. Further, the solubility in series [1] was greater than 10 mM; in series [4], “Insoluble”. Further, the inhibition at 1 h, 10 µM at ABCB1 (P-gp) was less than 25%.

On to `COc1ccccc1-n1nnc(-c2ccccc2NC(=O)c2ccc(C(F)(F)F)cc2)n1`, for which the solubility is greater than 10 mM in series [1] and “Insoluble” in series [4]. Further, the IC50 is 451 nM in series [2] and 11000 nM in series [6]. Moreover, the Emax at 2 h at BCRP (ABCG2) turned out to be 100%. Moreover, the inhibition at 1 h, 10 µM at ABCB1 (P-gp) is no less than 25%. Moreover, in series [3], the “inhibition (INH)” value is given as “Not Active”.

Take `COc1cccc(-n2nnc(-c3ccccc3NC(=O)c3ccc(C(F)(F)F)cc3)n2)c1`: the solubility in series [1] was greater than 10 mM; in series [4], “Insoluble”. The IC50 in series [2] was determined as 11200 nM. Moreover, the Emax at 2 h at BCRP (ABCG2) was determined as 100%. Further, the inhibition at 1 h, 10 µM on ABCB1 (P-gp) was less than 25%. Also, in series [3], the “inhibition (INH)” value was “Not Active”.

For the molecule `COc1ccc(-n2nnc(-c3ccccc3NC(=O)c3ccc(C(F)(F)F)cc3)n2)cc1`, the solubility in series [1] is greater than 10 mM; in series [4] it was “Insoluble”. The molecule also showed an IC50 in series [2] of 106 nM. Also, the Emax at 2 h on BCRP (ABCG2) came to 93%. Also, on ABCB1 (P-gp), the inhibition at 1 h, 10 µM is less than 25%. The “inhibition (INH)” value in series [3] is listed as “Not Active”.

Take `COc1ccc(C(=O)Nc2ccccc2-c2nnn(-c3ccc(C(F)(F)F)cc3)n2)cc1OC`: the solubility in series [1] is greater than 10 mM; in series [4] it was “Insoluble”. The molecule also displayed an IC50 in series [2] of 269 nM. Also, the Emax at 2 h at BCRP (ABCG2) was found to be 85%. The inhibition at 1 h, 10 µM at ABCB1 (P-gp) is less than 25%. Moreover, the “inhibition (INH)” value in series [3] is given as “Not Active”.

On to `CCOc1ccc(-n2nnc(-c3ccccc3NC(=O)c3ccc(OC)c(OC)c3)n2)cc1`, for which the solubility is greater than 10 mM in series [1] and “Insoluble” in series [4]. The IC50 was 201 nM in series [2] and 32800 nM in series [6]. Moreover, the Emax at 2 h on BCRP (ABCG2) was 106%. Besides, the inhibition at 1 h, 10 µM on ABCB1 (P-gp) was no less than 25%. For the same molecule, the “inhibition (INH)” value in series [3] is listed as “Not Active”.

With `COc1ccc(-n2nnc(-c3ccccc3NC(=O)c3ccc(OC)c(OC)c3)n2)cc1`, the results for the solubility in series [1] and in series [4] were greater than 10 mM and “Insoluble”, respectively. The IC50 in series [2] is 117 nM; in series [6], 37200 nM. Further, the Emax at 2 h on BCRP (ABCG2) was found to be 107%. The inhibition at 1 h, 10 µM on ABCB1 (P-gp) is no less than 25%. In addition, the “inhibition (INH)” value in series [3] was “Not Active”.

Take `COc1ccc(C(=O)Nc2ccccc2-c2nnn(-c3ccccc3OC)n2)cc1`: the solubility in series [1] was greater than 10 mM; in series [4] it was “Insoluble”. Also, the values for the IC50 in series [2] and in series [6] were 180 nM and 7730 nM, respectively. In addition, the Emax at 2 h on BCRP (ABCG2) stood at 88%. The inhibition at 1 h, 10 µM at ABCB1 (P-gp) is no less than 25%. Further, in series [3], the “inhibition (INH)” value is “Not Active”.

As for `O=C(Nc1ccccc1C(=O)Nc1ccc(CCN2CCc3ccccc3C2)cc1)c1cnc2ccccc2c1`, in series [2], the 50% inhibitory concentration (IC50) stood at 721 nM.

The values above are taken from ChEMBL document CHEMBL3425464, “HM30181 Derivatives as Novel Potent and Selective Inhibitors of the Breast Cancer Resistance Protein (BCRP/ABCG2)” (J Med Chem, 2015).
